Screening data as filed in PubChem BioAssay.
CRFR2-BP antag – blocks CRF-induced signaling of the CRF-BP/CRF-R2 complex; inhibition, % at 11.8 µM; 0.59% of 350,000 active; HEK293 CRF-R2/CRF-BP, CRF-induced calcium fluorescence;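 active means inhibition of the ligand-induced calcium signal above about 50% at the single tested concentration, limit read from the data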
zfTRPN1 agonist – agonists of zebrafish TRPN1 channel; activation, % at 3 µM; 0.18% of 220,000 active; HEK293 zebrafish TRPN1-YFP, Fluo-8 calcium fluorescence; 100% = response to 87 µM carbachol;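 active means activation above its plate's cutoff, the mean activation of test wells on that plate plus 3 SD, cut at about 19% in these data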;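 further: 0% = DMSO alone and 100% = 87 µM carbachol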
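Material – zebrafish TRPN1-YFP in HEK293 cells · Doses – 3 µM single point · Schedule – dye 1 h 37 °C plus 30 min RT · Signal – Fluo-8 calcium fluorescence, excitation 470-495 nm, emission 515-575 nm · Read-out – % activation versus carbachol response · Control set – carbachol high, DMSO low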
GPR7 antagonist – blocks human GPR7 receptor signaling; 1.1% of 290,000 active; GPR7-expressing cells, fluorescence antagonist assay; inhibition, % at 4.4 µM; P48145; in the data active means inhibition above about 16%, passing the limit was not always enough;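 further: cells stimulated with the agonist NPW; 0% = agonist with vehicle and 100% = vehicle without agonist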
CRFBP-R2 agonist – CRF-BP/CRF-R2 complex agonism; HEK293 CRF-R2/CRF-BP, calcium dye fluorescence (FLIPR); percent of saturating CRF peptide response; activation, % at 13.2 µM; 0.46% of 350,000 active; AID 588473;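 active means activation of at least 50%, plus an integration ratio under a set limit after plate pattern correction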;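 further: plate controls were neutral control wells without compound for no effect and CRF at EC100 for full effect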
TRPML3 agonist – agonists of human TRPML3 channel; 0.29% of 220,000 active; HEK293 TRPML3-YFP, Fluo-8 calcium fluorescence; 100% = the carbachol control signal; AID 1448; activation, % at 3 µM;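 active means activation above its plate's cutoff, the mean activation of the plate's test wells plus 3 SD, cut at about 12% in these data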;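 further: 0% = DMSO only wells and 100% = carbachol wells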
Target sequence (Q8TDD5 whole entry, looked up): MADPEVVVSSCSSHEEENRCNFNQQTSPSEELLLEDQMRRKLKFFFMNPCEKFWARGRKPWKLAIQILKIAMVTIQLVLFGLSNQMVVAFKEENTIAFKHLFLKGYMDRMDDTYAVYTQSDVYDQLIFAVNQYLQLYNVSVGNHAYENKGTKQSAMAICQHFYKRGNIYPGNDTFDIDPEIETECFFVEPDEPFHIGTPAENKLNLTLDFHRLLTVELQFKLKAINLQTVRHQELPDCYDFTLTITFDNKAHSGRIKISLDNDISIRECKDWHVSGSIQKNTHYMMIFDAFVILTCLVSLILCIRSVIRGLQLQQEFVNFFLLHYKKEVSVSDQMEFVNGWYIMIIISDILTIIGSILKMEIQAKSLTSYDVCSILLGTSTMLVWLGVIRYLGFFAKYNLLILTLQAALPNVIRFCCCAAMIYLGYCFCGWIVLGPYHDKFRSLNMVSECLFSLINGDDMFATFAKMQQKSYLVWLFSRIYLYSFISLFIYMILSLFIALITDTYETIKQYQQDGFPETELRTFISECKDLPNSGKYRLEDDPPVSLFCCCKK
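Material: HEK293 cells stably carrying human TRPML3-YFP; compound dosing: single dose, 3 µM final nominal compound, 0.3% DMSO final; incubation: 1-h 37 °C dye load, 5-s basal, 120-s post-compound reads; technique: Fluo-8 intracellular calcium fluorescence, excitation 470-495 nm, emission 515-575 nm; read-out basis: percent activation from peak-to-basal fluorescence ratio, scaled between DMSO and carbachol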
Numbers without * were called inactive; / = not tested or not shown. This is a sample that favours compounds with a hit; in the whole collection about 2% have one here.

SMILES | CRFR2-BP antag | zfTRPN1 agonist | GPR7 antagonist | CRFBP-R2 agonist | TRPML3 agonist
CCCCn1c(N)c(N(CC(C)C)C(=O)CCNC(=O)c2ccccc2Cl)c(=O)[nH]c1=O | 0 | / | / | 0 | /
O=C(c1ccc(NS(=O)(=O)c2ccc(F)cc2)cc1)N1CCC1 | 9 | / | / | 0 | /
Cc1cc(/C=N/NC(N)=S)c(O)c(/C=N/NC(N)=S)c1 | -73 | 41* | 0 | 157* | 16*
CS(=O)(=O)N(Cc1ccc(Cl)cc1)c1ccc(C(=O)NCCSc2ccccn2)cc1 | 2 | 2 | 16 | 54* | 1
OC(Cn1nnc2ccccc21)Cn1c(C(F)(F)F)nc2ccccc21 (configuration not stated) | 12 | 0 | 0 | 7 | 0
Cc1ccc(S(=O)(=O)/N=C(/Nc2ccc(F)cc2F)c2ccccc2)cc1 | -9 | / | -1 | -1 | /
CCOc1ccccc1-c1c2cc(O)c(=O)cc-2oc2cc(O)c(O)cc12 | -219 | 4 | -10 | 260* | 8
CCN(Cc1ccccc1)C(c1cccc(C#N)c1)c1nnnn1C(C)(C)C (configuration not stated) | 89* | -2 | -13 | -1 | 1
COCCNC(=O)CCc1c(C)nc2c(c(C)nn2-c2ccc(C)cc2)c1C | 10 | / | 0 | -1 | /
O=C(Nc1cccc(S(=O)(=O)NC2=NCCC2)c1)c1cc(F)c(F)c(F)c1F | 6 | / | / | -1 | /
CCc1ccc(S(=O)(=O)NCCOc2cccc3cccnc23)cc1 | 7 | / | -8 | -1 | /
COc1ccc(C(c2nnnn2Cc2ccccc2)N2CCN(c3nc4ccccc4s3)CC2)cc1 (configuration not stated) | -12 | 1 | 2 | 0 | 1
CC(/C=C/c1ccccc1)=N/NC(=O)CNC(=O)c1ccc2c(c1)OCO2 | 72* | -1 | -4 | 0 | 0
COc1ccccc1-n1c(-c2ccccc2)c[n+]2c1CCc1ccccc1-2 | -3 | -1 | 28* | 0 | 1
Cc1ccc(NC(=O)Cn2ncn3c(cc4ccccc43)c2=O)cc1F | 60* | / | -5 | -1 | /
C=CCn1cnc2c(c1=O)c1nc3ccccc3nc1n2/N=C/c1cc(OC)c(OC)c(OC)c1 | -40 | 1 | -2 | 3 | 1
COc1cccc(NC(=O)c2ccc(N3C(=O)C4CC=CCC4C3=O)cc2)c1 (configuration not stated) | -10 | / | / | 5 | /
O=C(O)C1C2C=CC(O2)C1C(=O)Nc1ccccc1C(F)(F)F (configuration not stated) | 58* | 0 | -1 | 0 | 1
Cc1ccc(SCC(=O)Nc2ccc3c(c2)C(=O)NC3=O)cc1 | 22 | 2 | 20 | 1 | 0
O=[N+]([O-])c1ccc(S(=O)(=O)N/N=C/c2ccsc2)cc1 | 4 | / | -8 | -2 | /
CSc1ccccc1OCc1cc(C(=O)NCc2csc(C(C)C)n2)no1 | 105* | / | 0 | 0 | /
Cc1csc(NC(=O)Cc2ccccc2[N+](=O)[O-])n1 | -128 | 0 | -10 | 208* | 0
CSc1ncnc2c1ncn2CCCNCCCc1ccccc1 | 2 | / | / | -1 | /
COc1ccccc1C1CC(c2ccc(C)cc2)Nc2ncnn21 (configuration not stated) | -8 | 0 | 14* | 3 | 2
CCOc1ccc(NC(=O)/C(C#N)=C\c2ccc(N3CCCC3)c(C)c2)cc1 | -37 | / | / | 99* | /
SMILES | CRFR2-BP antag | zfTRPN1 agonist | GPR7 antagonist | CRFBP-R2 agonist | TRPML3 agonist
CCOc1ccc(C=NNc2ccc(S(=O)(=O)Nc3ccccc3C(=O)O)cc2[N+](=O)[O-])cc1 | 10 | / | / | -1 | /
CSc1nnc(N2C(=O)C(O)=C(C(=O)c3ccco3)C2c2ccccc2)s1 (configuration not stated) | 28 | / | -10 | 12 | /
CCn1c(C)nc2cc(C(=O)NN=Cc3ccc([N+](=O)[O-])cc3)ccc21 | 73* | / | / | 2 | /
Cn1c(=O)c(N)c2c3c(c(Br)ccc31)C(=O)c1ccccc1-2 | -56 | 3 | -8 | 89* | 2
Cc1cccc(C(=O)Oc2ccc(/C=N/NC(=O)c3ccc(O)cc3)cc2)c1 | 105* | / | -12 | 3 | /
COc1cccc(NC(=O)CN(C)CC(=O)c2c(C)[nH]c3ccccc23)c1 | 8 | / | / | -1 | /
Cc1ccc(NC(=O)CSc2nc(N)cc(N)n2)cc1S(=O)(=O)N1CCOCC1 | 5 | -2 | 20* | 3 | 0
CC1CC1C(=O)OCC(=O)NNC(=O)COc1ccc(Br)cc1 (configuration not stated) | 7 | / | / | -1 | /
N#C/C(=C\c1c[nH]c2ccc(Br)cc12)c1ccccn1 | -3 | / | 4 | 0 | /
CO/N=C/C(c1ncc(C(F)(F)F)cc1Cl)S(=O)(=O)c1ccccc1 (configuration not stated) | -8 | / | 0 | 1 | /
COc1cc(C(=O)O)c2ccccc2n1 | 65* | 0 | -6 | -1 | 1
Cc1ccccc1NC(=S)N(Cc1cccs1)C1CCCCC1 | 3 | 1 | -22 | -5 | 0
C[C@@H]1CN([C@@H](C)CO)C(=O)c2cc(NC(=O)Nc3ccccc3)ccc2O[C@@H](C)CCCCO[C@H]1CN(C)C(=O)Nc1ccc(C(F)(F)F)cc1 | -15 | / | / | 0 | /
COc1cc(C=O)ccc1Oc1cnccn1 | 56* | 3 | 1 | 0 | 0
Cc1cccc2c(CCNC(=O)c3ccc([N+](=O)[O-])cc3)c[nH]c12 | 57* | -2 | -3 | -5 | 0
COc1ccc(/C=N/OCC(=O)N=Nc2c(O)[nH]c3ccc(Br)cc23)cc1 | 55* | 1 | -10 | -2 | 2
CN(CC(=O)Nc1ccc2c(c1)OCCO2)CC(=O)Nc1ccc(F)c(F)c1F | 68* | / | / | 6 | /
CS(=O)(=O)Nc1cccc(C2=NN(S(=O)(=O)c3ccc(F)cc3)C(c3cccs3)C2)c1 (configuration not stated) | 4 | -1 | 19* | 0 | 0
O=C1c2cccc3c(N4CCCCC4)ccc(c23)C(=O)N1c1ccc(O)cc1 | -277 | 20* | -3 | 224* | 12*
CCOC(=O)c1sc2nc(C)n(CC(=O)NCC3CCCO3)c(=O)c2c1C (configuration not stated) | 58* | 2 | -6 | 0 | 1
O=C(C1CC1)N(CCN(Cc1ccccc1)C(=O)C1CC1)Cc1ccccc1 | 1 | -1 | 43* | 1 | -1
O=C(O)c1cc(NC(=O)c2ccc(Cl)c([N+](=O)[O-])c2)cc(C(=O)O)c1 | 2 | 0 | 5 | 0 | 1
COc1ccc(Nc2ccc(S(=O)(=O)N3CCCCC3)cc2[N+](=O)[O-])cc1OC | 17 | 1 | -7 | -6 | 0
